Source: ChEMBL document CHEMBL4715736, “Identification of anticancer agents based on the thieno[2,3-b]pyridine and 1H-pyrazole molecular scaffolds” (2016)

Tests used:
Assay type in all cases: functional
Hs-578T = assay: Growth inhibition of human Hs-578T cells assessed as cell growth at 0.01 uM incubated for 48 hrs by sulforhodamine B assay relative to control; details: read-out: Activity
MDA-MB-231 = assay: Growth inhibition of human MDA-MB-231 cells assessed as cell growth at 0.1 uM incubated for 48 hrs by sulforhodamine B assay relative to control; details: read-out: Activity
NCI-H322M = assay: Growth inhibition of human NCI-H322M cells assessed as cell growth at 0.01 uM incubated for 48 hrs by sulforhodamine B assay relative to control; details: read-out: Activity
UACC-257 = assay: Growth inhibition of human UACC-257 cells assessed as cell growth at 1 uM incubated for 48 hrs by sulforhodamine B assay relative to control; details: read-out: Activity
SN12C [1] = assay: Growth inhibition of human SN12C cells assessed as cell growth at 0.1 uM incubated for 48 hrs by sulforhodamine B assay relative to control; details: read-out: Activity
MOLT-4 = assay: Growth inhibition of human MOLT-4 cells assessed as cell growth at 100 uM incubated for 48 hrs by sulforhodamine B assay relative to control; details: read-out: Activity
SF-268 = assay: Growth inhibition of human SF-268 cells assessed as cell growth at 1 uM incubated for 48 hrs by sulforhodamine B assay relative to control; details: read-out: Activity
SF-295 = assay: Growth inhibition of human SF-295 cells incubated for 48 hrs by sulforhodamine B assay
In short: (§1)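 NCI DTP 60-line human tumour panel. Dose-response curves were run only for ligands active in the initial 10 µM screen. GI50 (concentration giving 50% of maximal inhibition of proliferation) and TGI (concentration giving total growth inhibition) were derived from these curves.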

HCT-116 = assay: Growth inhibition of human HCT-116 cells assessed as cell growth at 0.01 uM incubated for 48 hrs by sulforhodamine B assay relative to control; details: read-out: Activity
SW-620 = assay: Growth inhibition of human SW-620 cells assessed as cell growth at 1 uM incubated for 48 hrs by sulforhodamine B assay relative to control; details: read-out: Activity
OVCAR-8 = assay: Growth inhibition of human OVCAR-8 cells assessed as cell growth at 1 uM incubated for 48 hrs by sulforhodamine B assay relative to control; details: read-out: Activity
PC-3 [2] = assay: Growth inhibition of human PC-3 cells assessed as cell growth at 0.01 uM incubated for 48 hrs by sulforhodamine B assay relative to control; details: read-out: Activity
KM12 = assay: Growth inhibition of human KM12 cells assessed as cell growth at 1 uM incubated for 48 hrs by sulforhodamine B assay relative to control; details: read-out: Activity
HOP-62 [3] = assay: Growth inhibition of human HOP-62 cells assessed as cell growth at 0.1 uM incubated for 48 hrs by sulforhodamine B assay relative to control; details: read-out: Activity
SNB-19 = assay: Growth inhibition of human SNB-19 cells assessed as cell growth at 0.01 uM incubated for 48 hrs by sulforhodamine B assay relative to control; details: read-out: Activity
NCI-H460 = assay: Growth inhibition of human NCI-H460 cells incubated for 48 hrs by sulforhodamine B assay
In short: (§2)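 NCI60 panel at the NCI Developmental Therapeutics Program. Only compounds active in the 10 µM screen went to dose-response testing. GI50, the concentration giving 50% of maximal inhibition of proliferation, and TGI, the concentration giving total growth inhibition, were derived from the dose-response curves.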

SK-MEL-5 [4] = assay: Growth inhibition of human SK-MEL-5 cells incubated for 48 hrs by sulforhodamine B assay; in short: as §1
SN12C [5] = assay: Growth inhibition of human SN12C cells assessed as cell growth at 1 uM incubated for 48 hrs by sulforhodamine B assay relative to control; details: read-out: Activity
HOP-62 [6] = assay: Growth inhibition of human HOP-62 cells incubated for 48 hrs by sulforhodamine B assay; in short: as §2
SK-MEL-5 [7] = assay: Growth inhibition of human SK-MEL-5 cells assessed as cell growth at 1 uM incubated for 48 hrs by sulforhodamine B assay relative to control; details: read-out: Activity
OVCAR-4 = assay: Growth inhibition of human OVCAR-4 cells assessed as cell growth at 1 uM incubated for 48 hrs by sulforhodamine B assay relative to control; details: read-out: Activity
IGROV-1 [8] = assay: Growth inhibition of human IGROV-1 cells assessed as cell growth at 100 uM incubated for 48 hrs by sulforhodamine B assay relative to control; details: read-out: Activity
MCF7 [9] = assay: Growth inhibition of human MCF7 cells assessed as cell growth at 0.01 uM incubated for 48 hrs by sulforhodamine B assay relative to control; details: read-out: Activity
OVCAR-3 = assay: Growth inhibition of human OVCAR-3 cells assessed as cell growth at 0.01 uM incubated for 48 hrs by sulforhodamine B assay relative to control; details: read-out: Activity
PC-3 [10] = assay: Growth inhibition of human PC-3 cells assessed as cell growth at 100 uM incubated for 48 hrs by sulforhodamine B assay relative to control; details: read-out: Activity
T47D = assay: Growth inhibition of human T47D cells assessed as cell growth at 1 uM incubated for 48 hrs by sulforhodamine B assay relative to control; details: read-out: Activity
786-0 = assay: Growth inhibition of human 786-0 cells assessed as cell growth at 0.01 uM incubated for 48 hrs by sulforhodamine B assay relative to control; details: read-out: Activity
In short: (§3)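 NCI Developmental Therapeutics Program NCI60 panel. Compounds that were active in the 10 µM one-dose screen went on to dose–response testing. Growth at each concentration is expressed relative to untreated control (100%). GI50 (concentration giving 50% of maximal inhibition of proliferation) and TGI (concentration giving total growth inhibition) were derived from the curves.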

IGROV-1 [11] = assay: Growth inhibition of human IGROV-1 cells incubated for 48 hrs by sulforhodamine B assay; in short: as §2
DU-145 = assay: Growth inhibition of human DU-145 cells assessed as cell growth at 100 uM incubated for 48 hrs by sulforhodamine B assay relative to control; details: read-out: Activity; in short: as §3
LOX IMVI = assay: Growth inhibition of human LOX IMVI cells assessed as cell growth at 100 uM incubated for 48 hrs by sulforhodamine B assay relative to control; details: read-out: Activity
OVCAR-5 = assay: Growth inhibition of human OVCAR-5 cells assessed as cell growth at 1 uM incubated for 48 hrs by sulforhodamine B assay relative to control; details: read-out: Activity
MCF7 [12] = assay: Growth inhibition of human MCF7 cells assessed as cell growth at 1 uM incubated for 48 hrs by sulforhodamine B assay relative to control; details: read-out: Activity
MDA-MB-468 = assay: Growth inhibition of human MDA-MB-468 cells assessed as cell growth at 100 uM incubated for 48 hrs by sulforhodamine B assay relative to control; details: read-out: Activity
NCI-H522 = assay: Growth inhibition of human NCI-H522 cells assessed as cell growth at 1 uM incubated for 48 hrs by sulforhodamine B assay relative to control; details: read-out: Activity
SK-OV-3 = assay: Growth inhibition of human SK-OV-3 cells incubated for 48 hrs by sulforhodamine B assay; in short: as §1

CCc1cccc(C)c1NC(=O)c1sc2nc3c(cc2c1N)C(=O)CCC3
growth at 0.01 µM (Hs-578T): 93% | growth at 0.1 µM (MDA-MB-231): 100% | growth at 0.01 µM (NCI-H322M): 91% | growth at 1 µM (UACC-257): 54% | growth at 0.1 µM (SN12C [1]): 92% | growth at 100 µM (MOLT-4): -9% | growth at 1 µM (SF-268): 54% | GI50 (SF-295): 276 nM | LC50 (concentration killing 50% of cells) (SF-295): > 100 µM | TGI (SF-295): > 100 µM | growth at 0.01 µM (HCT-116): 92% | growth at 1 µM (SW-620): 17% | growth at 1 µM (OVCAR-8): 62% | growth at 0.01 µM (PC-3 [2]): 94% | growth at 1 µM (KM12): 24% | growth at 0.1 µM (HOP-62 [3]): 92% | growth at 0.01 µM (SNB-19): 96% | GI50 (NCI-H460): 355 nM | LC50 (NCI-H460): > 100 µM | TGI (NCI-H460): 12.6 µM | GI50 (SK-MEL-5 [4]): 294 nM | LC50 (SK-MEL-5 [4]): 39 µM | TGI (SK-MEL-5 [4]): 151 µM | growth at 1 µM (SN12C [5]): 45% | GI50 (HOP-62 [6]): 679 nM | LC50 (HOP-62 [6]): > 100 µM | TGI (HOP-62 [6]): > 100 µM | growth at 1 µM (SK-MEL-5 [7]): 6% | growth at 1 µM (OVCAR-4): 39% | growth at 100 µM (IGROV-1 [8]): 8% | growth at 0.01 µM (MCF7 [9]): 83% | growth at 0.01 µM (OVCAR-3): 101% | growth at 100 µM (PC-3 [10]): 18% | growth at 1 µM (T47D): 28% | growth at 0.01 µM (786-0): 86% | GI50 (IGROV-1 [11]): 0.111 µM | LC50 (IGROV-1 [11]): > 100 µM | TGI (IGROV-1 [11]): > 100 µM | growth at 100 µM (DU-145): 9% | growth at 100 µM (LOX IMVI): 8% | growth at 1 µM (OVCAR-5): 59% | growth at 1 µM (MCF7 [12]): 18% | growth at 100 µM (MDA-MB-468): -18%

CCc1ccccc1NC(=O)c1sc2nc3c(cc2c1N)C(=O)CCC3
growth at 0.01 µM (Hs-578T): 93% | growth at 0.1 µM (MDA-MB-231): 90% | growth at 0.01 µM (NCI-H322M): 97% | growth at 1 µM (UACC-257): 52% | growth at 0.1 µM (SN12C [1]): 88% | growth at 100 µM (MOLT-4): 31% | growth at 1 µM (SF-268): 53% | GI50 (SF-295): 257 nM | LC50 (concentration killing 50% of cells) (SF-295): > 100 µM | TGI (SF-295): ≥ 100 µM | growth at 0.01 µM (HCT-116): 99% | growth at 1 µM (SW-620): 18% | growth at 1 µM (OVCAR-8): 60% | growth at 1 µM (KM12): 21% | growth at 0.1 µM (HOP-62 [3]): 82% | growth at 0.01 µM (SNB-19): 91% | GI50 (NCI-H460): 345 nM | LC50 (NCI-H460): > 100 µM | TGI (NCI-H460): > 100 µM | GI50 (SK-MEL-5 [4]): 282 nM | LC50 (SK-MEL-5 [4]): > 100 µM | TGI (SK-MEL-5 [4]): > 100 µM | growth at 1 µM (SN12C [5]): 40% | GI50 (HOP-62 [6]): 445 nM | LC50 (HOP-62 [6]): > 100 µM | TGI (HOP-62 [6]): ≥ 100 µM | growth at 1 µM (SK-MEL-5 [7]): 11% | growth at 1 µM (OVCAR-4): 45% | growth at 100 µM (IGROV-1 [8]): 7% | growth at 0.01 µM (MCF7 [9]): 82% | growth at 1 µM (NCI-H522): 34% | growth at 0.01 µM (OVCAR-3): 107% | growth at 1 µM (T47D): 20% | growth at 0.01 µM (786-0): 90% | GI50 (IGROV-1 [11]): 13.7 µM | LC50 (IGROV-1 [11]): > 100 µM | TGI (IGROV-1 [11]): > 100 µM | growth at 100 µM (DU-145): 2% | growth at 100 µM (LOX IMVI): 24% | growth at 1 µM (OVCAR-5): 50% | growth at 1 µM (MCF7 [12]): 17% | GI50 (SK-OV-3): 537 nM | TGI (SK-OV-3): 75.7 µM | CC50 (SK-OV-3; read-out: LC50 (the source's name)): > 100 µM | growth at 100 µM (MDA-MB-468): -8%
